12 compounds from ChEMBL document CHEMBL1139961, “Synthesis and evaluation of isoxazole derivatives as lysophosphatidic acid (LPA) antagonists” (Bioorg Med Chem Lett, 2007) can be followed below.

The target in assay [1] is Lysophosphatidic acid receptor 1 (Homo sapiens, UniProt Q92633). Put plainly: Antagonist activity at human recombinant LPA1 receptor expressed in CHOK1 cells assessed as inhibition of lysophosphatidic acid-induced intracellular calcium influx. Type of assay: functional, cell-based, CHO-K1. The essentials:
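LPA1-transfected CHO-K1 cells grown in aMEM/F12 with 400 µg/ml Zeocin and 7% FBS. Loaded with Fluo-3 AM in 20 mM Hepes/HBSS/2.5 mM probenecid, 1 h, 37 °C. Washed, resuspended with 0.1% BSA, 24,000 cells/well. FLIPR fluorescence (ex 488/em 540 nm) read before and after compound addition, with or without 1 µM LPA. IC50 is the mean of at least two runs.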

Assay [2] has as its target Lysophosphatidic acid receptor 1 (Rattus norvegicus, UniProt P61794). Put plainly: Antagonist activity at LPA1 receptor in rat hepatic stellate cells assessed as inhibition of lysophosphatidic acid-induced intracellular calcium influx. Type of assay: functional, cell-based. The essentials:
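Stellate cells isolated from male Wistar rat liver, seeded overnight at 24,000 cells/well. Loaded with 4 µM Fluo-3 AM in buffer (0.1% BSA, 20 mM Hepes, HBSS, 2.5 mM probenecid), 37 °C, 1 h, then FLIPR Ca2+ read. Test substance added with LPA at 5 µM final. LPA without compound = 100%, no LPA = 0%. IC50 is the mean of at least two runs.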
On the technique in general: Calcium assays in cells follow changes in intracellular calcium, usually with a dye or a luminescent sensor.

Chain of Lysophosphatidic acid receptor 1 (Rattus norvegicus, UniProt P61794) (P61794 whole entry): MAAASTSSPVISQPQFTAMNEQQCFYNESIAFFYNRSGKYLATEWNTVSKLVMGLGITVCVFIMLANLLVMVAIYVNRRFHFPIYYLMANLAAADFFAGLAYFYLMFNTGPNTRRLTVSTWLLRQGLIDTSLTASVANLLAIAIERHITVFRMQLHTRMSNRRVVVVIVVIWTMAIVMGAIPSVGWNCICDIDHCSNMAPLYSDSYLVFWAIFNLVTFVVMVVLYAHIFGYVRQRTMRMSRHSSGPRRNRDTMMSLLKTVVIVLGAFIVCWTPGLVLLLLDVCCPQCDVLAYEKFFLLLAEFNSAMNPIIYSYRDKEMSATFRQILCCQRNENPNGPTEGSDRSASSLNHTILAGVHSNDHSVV
Chain of Lysophosphatidic acid receptor 1 (Homo sapiens, UniProt Q92633) (Q92633 whole entry): as the sequence (P61794 whole entry) above, with A4I, S8I, Q22P, Y40H, V61I, D193E, H194N, V269I, N331S, N335T counted along it

In the case of `CC(OC(=O)Nc1conc1-c1ccc(CCSCC(=O)O)cc1)c1ccccc1Cl` (centres undefined), the figures for the IC50 in assay [1] and in assay [2] were 130 nM and 100 nM, respectively.
`CC(OC(=O)Nc1ccccc1-c1ccc(CSCCC(=O)O)cc1)c1ccccc1Cl` (centres undefined): the IC50 (commonly the concentration that inhibits the measured activity by half) in assay [1] is over 40000 nM; in assay [2], over 20000 nM.
For `CC(OC(=O)Nc1conc1-c1ccc(NC(=O)CCC(=O)O)cc1)c1ccccc1Cl` (centres undefined), in that order: 140 nM and 73 nM.
As for `CC(OC(=O)Nc1conc1-c1ccc(CSCCC(=O)O)cc1)C1=C(Cl)CCC1` (centres undefined), the results for the IC50 in assay [1] and in assay [2] were 130 nM and 29 nM, respectively.
For `CC(OC(=O)Nc1conc1-c1ccc(CS(=O)(=O)CCC(=O)O)cc1)c1ccccc1Cl` (centres undefined), in that order: 280 nM and 110 nM.
With `Cc1noc(-c2ccc(CSCCC(=O)O)cc2)c1NC(=O)OC(C)c1ccccc1Cl` (centres undefined), the IC50 was found to be 510 nM in assay [1] and 160 nM in assay [2].
For `CC(OC(=O)Nc1conc1-c1ccc(CSCCC(=O)O)cc1)C1=C(Cl)CCCC1` (centres undefined), in that order: 170 nM and 56 nM.
`CC(OC(=O)Nc1conc1-c1ccc(CCC(C)(C)CC(=O)O)cc1)c1ccccc1Cl` (centres undefined): the results for the half-inhibitory concentration (IC50) in assay [1] and in assay [2] were 370 nM and 120 nM, respectively.
In the case of `CC(OC(=O)Nc1conc1-c1ccc(CCCCC(=O)O)cc1)c1ccccc1Cl` (centres undefined), the IC50 in assay [1] came out at 200 nM; in assay [2], 72 nM.
For the compound `CC(OC(=O)Nc1conc1-c1ccc(CSCCS(=O)(=O)O)cc1)c1ccccc1Cl` (centres undefined), the IC50 turned out to be 430 nM in assay [1] and 74 nM in assay [2].
For `CC(OC(=O)Nc1conc1-c1ccc(CSCCC(=O)O)cc1)c1ccccc1Cl` (centres undefined), in that order: 220 nM and 49 nM.
On the same counts, the results for `CC(OC(=O)Nc1cnoc1-c1ccc(CSCCC(=O)O)cc1)c1ccccc1Cl` (centres undefined) are 260 nM and 81 nM.
